The values below come from article PMC2217204 (The Journal of General Physiology, 2000).

Like-named read-outs stand apart in the source and are kept apart here.

Assay [1] deals with T1, KACh channel (Rattus norvegicus, UniProt P48548+P63251).
T1 sequence (P63251 1-501): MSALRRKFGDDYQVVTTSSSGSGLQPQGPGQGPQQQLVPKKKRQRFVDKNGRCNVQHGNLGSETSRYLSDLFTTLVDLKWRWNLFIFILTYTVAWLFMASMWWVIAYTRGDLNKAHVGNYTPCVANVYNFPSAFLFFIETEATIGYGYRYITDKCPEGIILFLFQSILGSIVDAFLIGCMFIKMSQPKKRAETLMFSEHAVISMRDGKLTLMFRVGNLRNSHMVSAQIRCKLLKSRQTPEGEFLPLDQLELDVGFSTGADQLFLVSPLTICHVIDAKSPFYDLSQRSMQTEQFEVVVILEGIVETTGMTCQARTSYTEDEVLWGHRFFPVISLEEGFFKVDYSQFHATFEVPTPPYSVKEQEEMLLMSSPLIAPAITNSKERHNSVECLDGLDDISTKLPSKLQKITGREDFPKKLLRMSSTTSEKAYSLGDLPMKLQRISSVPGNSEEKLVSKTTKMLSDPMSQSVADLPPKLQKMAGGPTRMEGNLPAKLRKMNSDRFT
T1 sequence (P48548 1-419): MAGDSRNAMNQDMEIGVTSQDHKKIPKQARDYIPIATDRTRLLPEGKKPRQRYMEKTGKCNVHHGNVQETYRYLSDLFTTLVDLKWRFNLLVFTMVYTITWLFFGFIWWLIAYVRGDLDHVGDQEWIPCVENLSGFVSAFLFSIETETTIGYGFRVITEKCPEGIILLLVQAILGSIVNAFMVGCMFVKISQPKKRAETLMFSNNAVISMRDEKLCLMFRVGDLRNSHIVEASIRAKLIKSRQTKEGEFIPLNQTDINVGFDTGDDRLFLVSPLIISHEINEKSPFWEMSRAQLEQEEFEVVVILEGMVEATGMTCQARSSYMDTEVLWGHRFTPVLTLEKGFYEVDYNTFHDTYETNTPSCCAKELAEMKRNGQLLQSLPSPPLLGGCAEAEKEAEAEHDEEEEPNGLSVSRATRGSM
The assay is classed as cell-based. The following applies: 4 mM ATP with 100 μM GTP in pipette, 10 μM ACh, outside-out. In outline:
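Cultured atrial myocytes from 1-day-old rats; outside-out patches at −60 mV, 24–26°C. Pipette held […] 100 μM GTP, GTP plus 4 mM ATP, or these plus atrial cytosolic fraction (5 mg protein/ml). Symmetrical 140 mM KCl, 0.5 mM MgCl2, 5 mM EGTA, 10 mM HEPES, pH 7.2. nPo from 1–2 min of recording.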

The target in assay [2] is T1, KACh channel. The class given is cell-based. In outline: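 Inside-out patches from cultured newborn-rat atrial cells, 10 μM ACh in pipette, −60 mV, 24–26°C. Channels were activated by 100 μM GTP in the bath, then 4 mM ATP was added, with free Mg2+ held at 0.5 mM. nPo from 1–2 min of recording. Open and closed times came from maximum-likelihood fits of idealized records to schemes with 2–3 closed and two open states, using patches with ≤4 open levels.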

Assay [3] has as its system K1 channel. The assay is described as follows: ATP-activated background K1 channel, atrial inside-out patches. The class given is cell-based, rat.
In assay [4] the target is T1, KACh channel. The assay is described as follows: βγ-activated KACh channels, atrial inside-out patches. The assay is classed as cell-based. An outline of the steps:
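Atrial inside-out patches at −60 mV in 140 mM KCl, pH 7.2, 24–26°C. Channels were activated by purified bovine βγ subunit applied to the cytoplasmic face. Linoleic or arachidonic acid (2 μM, sonicated into bath solution) was applied first, then 4 mM ATP was added. nPo was compared before and after ATP.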

Assay [5] deals with KATP channel (Rattus norvegicus, UniProt P70673). Description: KATP channel, inside-out patches from adult rat ventricular cells. The class given is cell-based. An outline of the steps:
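KATP channels that appeared on forming inside-out patches were tested with 5 μM arachidonic acid on the cytoplasmic side. In some patches channels were first allowed to run down, then briefly exposed to 3 mM ATP to reactivate them before fatty acid was applied. Recordings were at 24–26°C; 2 μM was also tested (n = 3).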

Assay [6] deals with GIRK1/4. Description: ATP-dependent gating of GIRK1/4 expressed in Xenopus oocytes, βγ-activated. The class given is cell-based. The settings on record: βγ 50 nM. In outline:
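Xenopus oocytes injected with GIRK1 and GIRK4 cRNA (~0.5 ng/nl) and kept ~2 d at 19°C in Barth's solution. Vitelline membrane was removed before patching. Inside-out patches in 140 mM KCl, pH 7.2. Channel activity and open-time kinetics were assessed with ATP and fatty acid on the cytoplasmic side.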

Assay [7] has as its target T1, KACh channel. The class given is cell-based. The following applies: for inhibition of ATP-dependent gating, extracellular application: 5 μM in the pipette solution (extracellular), after 5 min, n = 4 each; for Hill coefficient of inhibition: ATP-modified KACh channels, inside-out.
For assay [8], the target named is T2, KACh channels in hippocampal pyramidal neurons (Rattus norvegicus, UniProt P48550+P63251).
T2 sequence (P63251 1-501): T1 sequence (P63251 1-501)
T2 sequence (P48550 1-425): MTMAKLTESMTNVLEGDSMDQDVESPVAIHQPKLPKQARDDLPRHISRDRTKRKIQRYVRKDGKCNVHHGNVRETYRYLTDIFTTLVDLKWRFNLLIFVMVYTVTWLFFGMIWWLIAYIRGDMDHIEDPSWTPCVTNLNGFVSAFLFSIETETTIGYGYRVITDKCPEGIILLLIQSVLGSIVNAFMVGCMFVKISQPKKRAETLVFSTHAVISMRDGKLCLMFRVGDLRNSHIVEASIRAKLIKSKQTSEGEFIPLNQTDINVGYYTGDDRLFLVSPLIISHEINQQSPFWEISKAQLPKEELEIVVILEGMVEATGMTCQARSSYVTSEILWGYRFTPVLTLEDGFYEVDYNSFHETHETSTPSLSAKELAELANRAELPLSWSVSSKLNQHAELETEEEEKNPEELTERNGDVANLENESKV
The assay is described as follows: ATP-dependent gating of KACh channel in hippocampal neurons, 5-HT as agonist. The assay is classed as cell-based. The settings on record: 2 μM with 100 μM GTP and 4 mM ATP, 10 μM 5-HT in pipette. In outline:
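Pyramidal neurons from the CA3 region of adult rat hippocampus. Slices ~500 μm thick were digested in 0.33 mg/ml trypsin at 30°C, then in DNase I, triturated, and settled onto coverslips. Inside-out patches were activated by 100 μM GTP, then 4 mM ATP was added. Open states were assessed from duration histograms and kinetic-scheme fits with one or two open states.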

Assay [9] addresses T1, KACh channel. The class given is cell-based. The settings on record: 2 μM fatty acid applied with 30 μM PIP2.
The mark [10] stands for this setting: K 1/2 (effect on ATP-dependent gating of KACh channel), atrial inside-out patches, 100 μM GTP and 4 mM ATP, lipid 0.1, 1, 3, 10 and 30 μM, n = 3 each.

Sequence of KATP channel (P70673 whole entry): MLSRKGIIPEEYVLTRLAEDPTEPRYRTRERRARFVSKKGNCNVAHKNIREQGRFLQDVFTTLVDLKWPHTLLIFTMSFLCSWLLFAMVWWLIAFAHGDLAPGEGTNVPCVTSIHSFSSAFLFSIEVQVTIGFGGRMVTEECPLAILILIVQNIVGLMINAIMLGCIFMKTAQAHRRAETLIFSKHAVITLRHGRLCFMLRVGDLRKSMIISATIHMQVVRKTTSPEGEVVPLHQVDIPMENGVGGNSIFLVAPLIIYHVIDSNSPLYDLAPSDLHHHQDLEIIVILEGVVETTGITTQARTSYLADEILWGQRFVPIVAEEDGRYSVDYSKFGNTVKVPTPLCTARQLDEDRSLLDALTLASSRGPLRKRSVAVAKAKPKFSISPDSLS
Sequence of KATP channel (Q63563 whole entry partner): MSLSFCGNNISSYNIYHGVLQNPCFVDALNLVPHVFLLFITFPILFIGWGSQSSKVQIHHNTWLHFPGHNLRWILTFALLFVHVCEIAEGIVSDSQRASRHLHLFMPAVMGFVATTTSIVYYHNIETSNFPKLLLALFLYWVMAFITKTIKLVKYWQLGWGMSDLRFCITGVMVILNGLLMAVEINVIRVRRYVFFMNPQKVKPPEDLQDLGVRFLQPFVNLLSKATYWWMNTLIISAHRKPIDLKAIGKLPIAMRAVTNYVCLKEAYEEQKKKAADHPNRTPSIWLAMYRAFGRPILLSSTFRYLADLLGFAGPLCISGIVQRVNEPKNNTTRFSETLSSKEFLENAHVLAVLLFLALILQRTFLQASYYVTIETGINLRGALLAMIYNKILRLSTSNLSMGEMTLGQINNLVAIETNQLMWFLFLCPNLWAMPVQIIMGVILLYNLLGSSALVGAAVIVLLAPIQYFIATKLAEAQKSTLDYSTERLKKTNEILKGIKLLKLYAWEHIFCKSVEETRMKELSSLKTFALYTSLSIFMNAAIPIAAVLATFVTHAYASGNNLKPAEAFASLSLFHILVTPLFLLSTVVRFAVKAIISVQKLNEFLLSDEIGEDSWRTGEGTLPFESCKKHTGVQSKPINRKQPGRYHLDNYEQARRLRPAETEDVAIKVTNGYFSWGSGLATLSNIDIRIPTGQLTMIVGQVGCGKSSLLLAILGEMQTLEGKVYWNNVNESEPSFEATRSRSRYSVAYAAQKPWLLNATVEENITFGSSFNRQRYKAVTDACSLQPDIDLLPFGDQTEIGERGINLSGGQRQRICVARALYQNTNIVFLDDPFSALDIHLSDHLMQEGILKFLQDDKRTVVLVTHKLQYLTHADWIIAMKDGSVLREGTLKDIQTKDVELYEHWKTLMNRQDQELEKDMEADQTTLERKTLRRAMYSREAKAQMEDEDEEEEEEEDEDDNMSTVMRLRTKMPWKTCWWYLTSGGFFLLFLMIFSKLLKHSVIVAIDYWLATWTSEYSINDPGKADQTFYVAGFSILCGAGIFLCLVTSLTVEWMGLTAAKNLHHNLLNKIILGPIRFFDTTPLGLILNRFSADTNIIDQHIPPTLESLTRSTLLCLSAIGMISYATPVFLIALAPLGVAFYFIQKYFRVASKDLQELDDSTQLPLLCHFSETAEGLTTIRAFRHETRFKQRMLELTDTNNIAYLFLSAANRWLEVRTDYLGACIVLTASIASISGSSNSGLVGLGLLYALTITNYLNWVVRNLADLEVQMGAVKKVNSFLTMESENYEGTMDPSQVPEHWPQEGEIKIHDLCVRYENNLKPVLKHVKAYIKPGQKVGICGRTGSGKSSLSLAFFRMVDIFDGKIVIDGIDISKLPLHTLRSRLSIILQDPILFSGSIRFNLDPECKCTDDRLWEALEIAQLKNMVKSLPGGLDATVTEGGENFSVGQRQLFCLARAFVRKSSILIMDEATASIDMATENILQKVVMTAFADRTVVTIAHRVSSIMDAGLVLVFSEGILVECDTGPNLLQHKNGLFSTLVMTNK

As for `Nc1ncnc2c1ncn2[C@@H]1O[C@H](COP(=O)(O)OP(=O)(O)OP(=O)(O)O)[C@@H](O)[C@H]1O` [ATP], the “channel activity (nPo) with ATP versus without” value in assay [1] is recorded as “approximately fivefold higher”. Also, the “increase in nPo” value in [2] (4 mM ATP added to GTP, inside-out patches) is “approximately fivefold increase”. Also, the “mean closed time of long closings (C1)” value in assay [2] (4 mM ATP, inside-out patches) was determined as 62 ms. Further, the “Hill coefficient of [ATP]–nPo relationship” value in [2] (n = 3) is recorded as 1.9 ± 0.2. The “activation of K1 channel” value in assay [3] (4 mM ATP in bath, inside-out atrial patch) is reported as “quickly activated”.
`CCCCC/C=C\C/C=C\C/C=C\C/C=C\CCCC(=O)O` [Arachidonic acid [20:4 (n-6)], Arachidonic acid] returned an IC50 in [4] of 1500 nM. Also, the “KATP channel inhibition in the presence of PIP2” value in [5] (5 μM AA with PIP2 present, listed as AA) was “ineffective”. Moreover, the “inhibition of KATP channels reactivated by ATP after rundown” value in assay [5] (brief exposure to 3 mM ATP, n = 4, listed as AA) was “quick inhibition”. Further, in assay [5] (read-out: inhibition of KATP channel activity), the inhibition at 2 µM was 62 ± 12%. For the same compound, in [6], the “effect on ATP-induced changes in GIRK1/4 channel kinetics” value is recorded as “blocked”. The “KACh open time constant after fatty acid” value in assay [7] (2 μM AA with GTP and 4 mM ATP, atrial patch also containing K1 channel) stood at 1.0 ± 0.1 ms. Further, in assay [7], the “inhibition of ATP-dependent gating, extracellular application” value is listed as “did not inhibit” and the “Hill coefficient of inhibition” value is roughly 2. This compound returned an IC50 in assay [7] (setting [10]) of 1700 ± 200 nM. In addition, the “voltage dependence of the effect” value in [7] (channel activity at different membrane potentials (Fig. 10 B)) is on record as “voltage-insensitive”. Besides, the “effect on K1 channel” value in assay [3] (2 or 5 μM AA, ATP-activated, n = 3 each, listed as AA) was “no effect”.
In the case of `CCCCC/C=C\C/C=C\CCCCCCCC(=O)O` [Linoleic acid [18:2 (n-6)], Linoleic acid], the “increase in channel activity on further addition of 4 mM ATP” value in [4] (βγ-activated channels exposed to 2 μM fatty acid first, n = 5) was found to be 1.3 ± 0.1 fold. Further, in assay [5] (5 μM, during channel rundown), the “inhibition of KATP channel activity” value is “near maximal inhibition”. Further, the “open time constant (one open state)” value in [8] is 1.0 ± 0.1 ms. Moreover, the “inhibition of ATP-dependent gating, extracellular application” value in assay [7] is given as “did not inhibit”. Further, the “Hill coefficient of inhibition” value in [7] is recorded as roughly 2. For the same compound, the concentration for half-maximal inhibition (IC50) in [7] (setting [10]) came to 1200 ± 200 nM; in [7] (K 1/2 for inhibition, pipette solution 70 mM K+, n = 3), 1600 ± 400 nM; in [7] (K 1/2 for inhibition, pipette solution 140 mM K+, n = 3) it was 1500 ± 300 nM; in assay [7] (K 1/2 for inhibition, pipette solution 210 mM K+, n = 3) it was 1700 ± 400 nM. Also, the “effect on PIP2-dependent gating of KACh channel” value in assay [9] is “inhibited”. For the same compound, in assay [3] (linoleic acid 2 μM (n = 3), cytosolic fraction 5 mg protein/ml (n = 2), lipid fraction (n = 2)), the “influence on K1 channel kinetics” value was “failed to significantly influence”.

A word on the IC50: it is the concentration needed to halve the response being measured. By inhibition is commonly meant the drop in the measured response relative to a control, in per cent.
